Test results as given in ChEMBL document CHEMBL4368872, “Synthesis and anticonvulsant activity of phenoxyacetyl derivatives of amines, including aminoalkanols and amino acids” (Medchemcomm, 2018).
Activity calls are given as the source filed them.

Tests used:
[1] = Neurotoxicity in Sprague-Dawley rat at 100 mg/kg, ip measured after 0.25 hrs by rotarod test; format: toxicity, organism-based; settings: in vivo
Outline: (§1)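 Rat neurotoxicity after i.p. or p.o. dosing was scored as animals impaired / animals tested at each time point. For p.o. dosing, TD50 was obtained by probit analysis.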

Astrocyte [2] = assay: Cytotoxicity against mouse astrocytes at 10 to 200 uM after 24 hrs by neutral red staining based microscopic analysis; format: cell-based
Outline: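 Mouse astrocyte line seeded at 1×10^4 per well, treated 24 h later with 10–200 µM for 24 h. Medium then replaced with neutral red (4 µg ml⁻¹) in EMEM with 5% FBS for 3 h. Cells washed, dye extracted in ethanol/water/acetic acid, A540 read. Cytotoxicity (%) = (1 − sample A540/control A540) × 100.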

[3] = Protection index, ratio of TD50 for neurotoxicity in ip dosed CF-1 mouse to ED50 for anticonvulsant activity in CF-1 mouse model of maximal electroshock-induced seizure; format: toxicity, organism-based; settings: in vivo, read-out: Ratio TD50/ED50
Rattus norvegicus [4] = assay: Anticonvulsant activity in hippocampal kindling Sprague-Dawley rat model assessed as decrease of seizure score at 100 mg/kg, ip administered as single dose measured up to 135 mins; format: functional, organism-based
Outline: (§2)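 Rats implanted with a hippocampal electrode and kindled with suprathreshold trains (200 µA, 10 s, 50 Hz) every 30 min for 6 h on alternate days until fully kindled. One week later they received a single i.p. dose. Seizure score (Racine scale) and afterdischarge duration were recorded at 0–135 min and compared with the control stimulus given 15 min before dosing; each animal served as its own control. Values are mean ± SEM.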

[5] = Neurotoxicity in Sprague-Dawley rat at 300 mg/kg, ip measured after 2 hrs by rotarod test; format: toxicity, organism-based; settings: in vivo; outline: as §1
[6] = Neurotoxicity in Sprague-Dawley rat at 300 mg/kg, ip measured after 0.5 hrs by rotarod test; format: toxicity, organism-based; settings: in vivo; outline: as §1
[7] = Neurotoxicity in ip dosed CF-1 mouse by rotarod test; format: toxicity, organism-based; settings: in vivo
Outline: (§3)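 Mice dosed i.p. were placed on a 1 in. knurled rod turning at 6 rpm. Toxicity was scored as failure to keep balance for at least 1 min, i.e. falling off three or more times. Results are reported as animals showing toxicity / animals tested at each time point.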

Rattus norvegicus [8] = assay: Anticonvulsant activity in hippocampal kindling Sprague-Dawley rat model assessed as after discharge time at 100 mg/kg, ip administered as single dose measured after 15 mins; format: functional; outline: as §2
[9] = Neurotoxicity in Sprague-Dawley rat at 30 mg/kg, ip measured after 4 hrs by rotarod test; format: toxicity, organism-based; settings: in vivo; outline: as §1
[10] = Neurotoxicity in Sprague-Dawley rat at 30 mg/kg, ip measured after 0.5 hrs by rotarod test; format: toxicity, organism-based; settings: in vivo; outline: as §1
Rattus norvegicus [11] = assay: Anticonvulsant activity in hippocampal kindling Sprague-Dawley rat model assessed as after discharge time at 50 mg/kg, ip administered as single dose measured after 135 mins; format: functional; outline: as §2
[12] = Neurotoxicity in Sprague-Dawley rat at 300 mg/kg, ip measured after 0.25 hrs by rotarod test; format: toxicity, organism-based; settings: in vivo; outline: as §1
Mus musculus [13] = assay: Anticonvulsant activity in CF-1 mouse assessed as protection against 44 mA current-induced seizure at 120 mg/kg, ip after 15 mins by 6 Hz psychomotor test; format: functional, organism-based
Outline: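 Mice dosed i.p. (30, 100, 300 mg/kg; one line at 120 mg/kg read at 15 min). Corneal stimulation at 6 Hz, 44 mA for 3 s from a constant-current device induces a psychomotor seizure with stunned posture, forelimb automatisms, clonus, vibrissae twitching and Straub tail. Scored as number of animals protected / number tested (4 per group) at 0.5 and 2 h.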

[14] = Neurotoxicity in Sprague-Dawley rat at 100 mg/kg, ip measured after 2 hrs by rotarod test; format: toxicity, organism-based; settings: in vivo, 2 h; outline: as §1
[15] = Neurotoxicity in CF-1 mouse at 220 mg/kg, ip measured after 0.25 hrs by rotarod test; format: toxicity, organism-based; settings: in vivo; outline: as §3
Rattus norvegicus [16] = assay: Anticonvulsant activity in hippocampal kindling Sprague-Dawley rat model assessed as after discharge time at 50 mg/kg, ip administered as single dose measured after 75 mins; format: functional; outline: as §2
Mus musculus [17] = assay: Anticonvulsant activity in CF-1 mouse model of maximal electroshock-induced seizure assessed as suppression of tonic hind limb extension at 110 mg/kg, ip measured at 4 hrs post dose; format: functional, organism-based
Outline: (§4)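 Mice dosed i.p. and given maximal electroshock at 50 mA. Read-out is protection, reported as number protected / number tested at 0.25, 0.5, 1 and 4 h after dosing.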

Rattus norvegicus [18] = assay: Anticonvulsant activity in hippocampal kindling Sprague-Dawley rat model assessed as after discharge time at 100 mg/kg, ip administered as single dose measured after 75 mins; format: functional; outline: as §2
[19] = Neurotoxicity in Sprague-Dawley rat at 50 mg/kg, ip administered as single dose measured after 0.25 hrs by rotarod test; format: toxicity, organism-based; settings: in vivo; outline: as §1
[20] = Neurotoxicity in CF-1 mouse at 220 mg/kg, ip measured after 1 hr by rotarod test; format: toxicity, organism-based; settings: in vivo; outline: as §3
[21] = Neurotoxicity in Sprague-Dawley rat assessed as abnormal behavior at 100 mg/kg, ip administered as single dose measured after 0.25 hrs by rotarod test; format: toxicity, organism-based; settings: in vivo; outline: as §1
Rattus norvegicus [22] = assay: Anticonvulsant activity in hippocampal kindling Sprague-Dawley rat model assessed as after discharge time at 50 mg/kg, ip administered as single dose measured after 45 mins; format: functional; outline: as §2
Rattus norvegicus [23] = assay: Anticonvulsant activity in hippocampal kindling Sprague-Dawley rat model assessed as after discharge time at 50 mg/kg, ip administered as single dose measured immediately; format: functional; outline: as §2
Rattus norvegicus [24] = assay: Anticonvulsant activity in po dosed Sprague-Dawley rat model of maximal electroshock-induced seizure assessed as suppression of tonic hind limb extension; format: functional
Outline: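 Rats dosed p.o. and tested by MES at 150 mA. ED50 derived by probit analysis from quantitative dose groups, run at the time of peak effect (hours).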

Rattus norvegicus [25] = assay: Anticonvulsant activity in hippocampal kindling Sprague-Dawley rat model assessed as after discharge time at 100 mg/kg, ip administered as single dose measured after 135 mins; format: functional; outline: as §2
Rattus norvegicus [26] = assay: Anticonvulsant activity in hippocampal kindling Sprague-Dawley rat model assessed as after discharge time at 100 mg/kg, ip administered as single dose measured after 105 mins; format: functional; outline: as §2
Mus musculus [27] = assay: Anticonvulsant activity in CF-1 mouse model of maximal electroshock-induced seizure assessed as suppression of tonic hind limb extension at 110 mg/kg, ip measured at 0.5 hrs post dose; format: functional, organism-based; outline: as §4
Astrocyte [28] = assay: Cytotoxicity against human astrocytes at 10 to 200 uM after 24 hrs by MTT assay; format: cell-based
Outline: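 Human astrocytes derived from iPSCs via neural stem cells (7 days neural induction, then 17 days in astrocyte growth medium; GFAP-confirmed). Cells seeded at 1×10^4 per well in 1% FBS medium the day before, then exposed to 10–200 µM for 24 h with vehicle controls. MTT added for 4 h at 37 °C, formazan dissolved, OD read at 570 nm.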

[29] = Neurotoxicity in Sprague-Dawley rat at 30 mg/kg, ip measured after 2 hrs by rotarod test; format: toxicity, organism-based; settings: in vivo; outline: as §1
Astrocyte [30] = assay: Cytotoxicity against mouse astrocytes at 10 to 200 uM after 24 hrs by MTT assay; format: cell-based
Outline: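 Mouse astrocyte line (CRL-2541) grown in DMEM with 10% FBS at 37 °C, 5% CO2. Seeded at 1×10^4 per well in 1% FBS medium, treated with 10–200 µM for 24 h against vehicle controls. MTT reagent added for 4 h at 37 °C, crystals dissolved, absorbance read at 570 nm.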

CCC(O)CNC(=O)COc1c(C)cccc1C (stereo not given)
Activity [1]: Active

Cc1cccc(C)c1OCC(=O)N[C@H](C)CO
Activity (Astrocyte [2]): Non-Toxic | selectivity ratio [3]: 1.43 | Activity (Rattus norvegicus [4]): Active | Activity [5]: Toxic | Activity [6]: Toxic | TD50 [7]: 140 mg/kg | Time (Rattus norvegicus [8]): 48 s | Activity [9]: Non-Toxic | Activity [10]: Non-Toxic | Time (Rattus norvegicus [11]): 72 s | Activity [12]: Toxic | Activity (Mus musculus [13]): Active | Activity [14]: Non-Toxic | Activity [15]: Toxic | Time (Rattus norvegicus [16]): 75 s | Activity (Mus musculus [17]): inactive | Time (Rattus norvegicus [18]): 80 s | Activity [19]: Non-Toxic | Activity [20]: Non-Toxic | Activity [21]: Toxic | Time (Rattus norvegicus [22]): 73 s | Time (Rattus norvegicus [23]): 72 s | ED50 (Rattus norvegicus [24]): 12 mg/kg | Time (Rattus norvegicus [25]): 76 s | Time (Rattus norvegicus [26]): 77 s | Activity (Mus musculus [27]): inactive | Activity (Astrocyte [28]): Non-Toxic | Activity [29]: Non-Toxic | Activity (Astrocyte [30]): Non-Toxic
